Data from ChEMBL document CHEMBL1151705, “Novel azalides derived from 16-membered macrolides. Part II: Isolation of the linear 9-formylcarboxylic acid and its sequential macrocyclization with an amino alcohol or an azidoamine” (2008).
≈ marks a conversion by molar mass, not a printed value.

How the values were obtained:
[1] = tested on: Streptococcus pneumoniae; assay: Antimicrobial activity against drug-susceptible Streptococcus pneumoniae DP1 Type1 after 20 hrs by agar dilution method; format: functional
Summary of the method: (§1)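 Streptococci, H. influenzae and M. catarrhalis were precultured on blood agar plates. Suspensions of about 10⁶ CFU/ml were inoculated onto sensitivity disk agar supplemented with 5% horse blood and incubated at 37 °C for 20 h. MIC was read as the lowest drug concentration with no visible growth.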

[2] = tested on: Haemophilus influenzae; assay: Antimicrobial activity against drug-susceptible Haemophilus influenzae 1 after 20 hrs by agar dilution method; format: functional; summary of the method: as §1
[3] = tested on: Staphylococcus aureus; assay: Antimicrobial activity against drug-susceptible Staphylococcus aureus 2 after 20 hrs by agar dilution method; format: functional
Summary of the method: (§2)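 Agar dilution MIC. S. aureus seed culture was grown in sensitivity test broth. Cell suspension (about 10⁶ CFU/ml) was inoculated onto sensitivity disk agar with 5% horse blood and incubated at 37 °C for 20 h. MIC was the lowest drug concentration that prevented visible growth.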

[4] = tested on: Staphylococcus aureus; assay: Antimicrobial activity against Staphylococcus aureus 6 expressing inducible ermC after 20 hrs by agar dilution method
[5] = tested on: Streptococcus pyogenes; assay: Antimicrobial activity against Streptococcus pyogenes 3 expressing mefA after 20 hrs by agar dilution method; format: functional; summary of the method: as §1
[6] = tested on: Haemophilus influenzae; assay: Antimicrobial activity against drug-susceptible Haemophilus influenzae 2 after 20 hrs by agar dilution method; format: functional; summary of the method: as §1
[7] = tested on: Moraxella catarrhalis; assay: Antimicrobial activity against drug-susceptible Moraxella catarrhalis 1 after 20 hrs by agar dilution method; format: functional; summary of the method: as §1
[8] = tested on: Streptococcus pneumoniae; assay: Antimicrobial activity against drug-susceptible Streptococcus pneumoniae 2 after 20 hrs by agar dilution method; format: functional; summary of the method: as §1
[9] = tested on: Haemophilus influenzae; assay: Antimicrobial activity against drug-susceptible Haemophilus influenzae 4 after 20 hrs by agar dilution method; format: functional; summary of the method: as §1
[10] = tested on: Streptococcus pneumoniae; assay: Antimicrobial activity against Streptococcus pneumoniae 9 expressing mefA after 20 hrs by agar dilution method; format: functional; summary of the method: as §1
[11] = tested on: Moraxella catarrhalis; assay: Antimicrobial activity against drug-susceptible Moraxella catarrhalis 2 after 20 hrs by agar dilution method; format: functional; summary of the method: as §1
[12] = tested on: Staphylococcus aureus; assay: Antimicrobial activity against Staphylococcus aureus 5 expressing inducible ermB after 20 hrs by agar dilution method; format: functional; summary of the method: as §2
[13] = tested on: Staphylococcus aureus; assay: Antimicrobial activity against drug-susceptible Staphylococcus aureus 3 after 20 hrs by agar dilution method; format: functional; summary of the method: as §2
[14] = tested on: Staphylococcus aureus; assay: Antimicrobial activity against drug-susceptible Staphylococcus aureus 209P JC-1 after 20 hrs by agar dilution method; format: functional; summary of the method: as §2
[15] = tested on: Streptococcus pyogenes; assay: Antimicrobial activity against drug-susceptible Streptococcus pyogenes 1 after 20 hrs by agar dilution method; format: functional; summary of the method: as §1
[16] = tested on: Staphylococcus aureus; assay: Antimicrobial activity against Staphylococcus aureus 6 expressing inducible ermB after 20 hrs by agar dilution method; format: functional; summary of the method: as §2
[17] = tested on: Haemophilus influenzae; assay: Antimicrobial activity against drug-susceptible Haemophilus influenzae 3 after 20 hrs by agar dilution method; format: functional; conditions: Haemophilus influenzae, 20 h; read-out: MIC; summary of the method: as §1
[18] = tested on: Streptococcus pneumoniae; assay: Antimicrobial activity against Streptococcus pneumoniae 6 constitutively expressing ermB after 20 hrs by agar dilution method; format: functional; conditions: Streptococcus pneumoniae, 20 h; read-out: MIC; summary of the method: as §1
[19] = tested on: Streptococcus pneumoniae; assay: Antimicrobial activity against Streptococcus pneumoniae 7 expressing inducible ermB after 20 hrs by agar dilution method; format: functional; conditions: Streptococcus pneumoniae, 20 h; read-out: MIC; summary of the method: as §1
[20] = tested on: Streptococcus pneumoniae; assay: Antimicrobial activity against drug-susceptible Streptococcus pneumoniae 3 after 20 hrs by agar dilution method; format: functional; conditions: Streptococcus pneumoniae, 20 h; read-out: MIC; summary of the method: as §1
[21] = tested on: Streptococcus pneumoniae; assay: Antimicrobial activity against Streptococcus pneumoniae 8 expressing inducible ermB after 20 hrs by agar dilution method; format: functional; summary of the method: as §1
[22] = tested on: Staphylococcus aureus; assay: Antimicrobial activity against Staphylococcus aureus 4 constitutively expressing ermA after 20 hrs by agar dilution method; format: functional; summary of the method: as §2
[23] = tested on: Streptococcus pneumoniae; assay: Antimicrobial activity against Streptococcus pneumoniae 4 constitutively expressing ermB after 20 hrs by agar dilution method; format: functional; conditions: Streptococcus pneumoniae, 20 h; read-out: MIC; summary of the method: as §1
[24] = tested on: Streptococcus pneumoniae; assay: Antimicrobial activity against Streptococcus pneumoniae 10 expressing mefA after 20 hrs by agar dilution method; format: functional; conditions: Streptococcus pneumoniae, 20 h; read-out: MIC; summary of the method: as §1
[25] = tested on: Streptococcus pneumoniae; assay: Antimicrobial activity against Streptococcus pneumoniae 5 constitutively expressing ermB/mefA after 20 hrs by agar dilution method; format: functional; conditions: Streptococcus pneumoniae, 20 h; read-out: MIC; summary of the method: as §1
[26] = tested on: Streptococcus pyogenes; assay: Antimicrobial activity against Streptococcus pyogenes 2 constitutively expressing ermB after 20 hrs by agar dilution method; format: functional; summary of the method: as §1
[27] = Streptococcus pneumoniae, 20 h, read-out: MIC
[28] = Haemophilus influenzae, 20 h, read-out: MIC
[29] = Staphylococcus aureus, 20 h, read-out: MIC
[30] = Streptococcus pyogenes, 20 h, read-out: MIC
[31] = Moraxella catarrhalis, 20 h, read-out: MIC
[32] = Staphylococcus aureus, 209P, 20 h, read-out: MIC

Row | MIC [1, 27] [µg/mL] | MIC [2, 28] [µg/mL] | MIC [3, 29] [µg/mL] | MIC [16] [µg/mL] | MIC [5, 30] [µg/mL] | MIC [17] [µg/mL] | MIC [6, 28] [µg/mL] | MIC [18] [µg/mL] | MIC [19] [µg/mL] | MIC [20] [µg/mL] | MIC [8, 27] [µg/mL] | MIC [9, 28] [µg/mL] | MIC [10, 27] [µg/mL] | MIC [22] [µg/mL] | MIC [11, 31] [µg/mL] | MIC [12, 29] [µg/mL] | MIC [23] [µg/mL] | MIC [24] [µg/mL] | MIC [25] [µg/mL] | MIC [26] [µg/mL] | Compound | further results
1 | – | – | – | – | – | – | – | – | – | – | – | – | – | – | – | – | – | – | – | – | CCOC(=O)[C@H]1[C@H](C)O[C@@H](O[C@H]2[C@H](N(C)C)[C@@H](O)[C@H](O[C@H]3[C@@H](CC=O)C[C@@H](C)[C@@H](O)CN(C)CCC(C/C=C/c4ccnc5ccccc45)NC(=O)C[C@@H](OC(=O)CC)[C@@H]3OC)O[C@@H]2C)C[C@@]1(C)O (stereo in doubt) | MIC [1]: 0.25 µg/mL (≈ 0.257 µM); MIC [2]: 64 µg/mL (≈ 65.9 µM); MIC [3]: 8 µg/mL (≈ 8.24 µM); MIC [4]: 4 µg/mL (≈ 4.12 µM); MIC [5]: 2 µg/mL (≈ 2.06 µM); MIC [6]: 4 µg/mL (≈ 4.12 µM); MIC [7]: 8 µg/mL (≈ 8.24 µM); MIC [8]: 0.25 µg/mL (≈ 0.257 µM); MIC [9]: 16 µg/mL (≈ 16.5 µM); MIC [10]: 0.5 µg/mL (≈ 0.515 µM); MIC [11]: 4 µg/mL (≈ 4.12 µM); MIC [12]: 2 µg/mL (≈ 2.06 µM); MIC [13]: 2 µg/mL (≈ 2.06 µM); MIC [14]: 4 µg/mL (≈ 4.12 µM); MIC [15]: 0.5 µg/mL (≈ 0.515 µM)
2 | 0.06 (≈ 0.0608 µM) | > 64 | 1 (≈ 1.01 µM) | 1 (≈ 1.01 µM) | 0.5 (≈ 0.507 µM) | 16 (≈ 16.2 µM) | 8 (≈ 8.11 µM) | > 64 | 8 (≈ 8.11 µM) | 0.13 (≈ 0.132 µM) | 0.25 (≈ 0.253 µM) | 16 (≈ 16.2 µM) | 0.13 (≈ 0.132 µM) | > 64 | 2 (≈ 2.03 µM) | 0.25 (≈ 0.253 µM) | > 64 | 0.13 (≈ 0.132 µM) | > 64 | > 64 | CCOC(=O)[C@H]1[C@H](C)O[C@@H](O[C@H]2[C@H](N(C)C)[C@@H](O)[C@H](O[C@H]3[C@@H](CC=O)C[C@@H](C)[C@@H](O)CN(C)CC(/C=C\Cc4cnc5ccccc5c4)CCOC(=O)C[C@@H](OC(=O)CC)[C@@H]3OC)O[C@@H]2C)C[C@@]1(C)O (stereo not given in full) | MIC [7, 31]: 2 µg/mL (≈ 2.03 µM); MIC [21, 27]: 8 µg/mL (≈ 8.11 µM); MIC [13, 29]: 0.25 µg/mL (≈ 0.253 µM); MIC [14, 32]: 0.5 µg/mL (≈ 0.507 µM); MIC [15, 30]: 0.13 µg/mL (≈ 0.132 µM)
3 | 0.015 (≈ 0.0152 µM) | 32 (≈ 32.4 µM) | 0.25 (≈ 0.253 µM) | 0.25 (≈ 0.253 µM) | 0.25 (≈ 0.253 µM) | 8 (≈ 8.11 µM) | 2 (≈ 2.03 µM) | 128 (≈ 130 µM) | 2 (≈ 2.03 µM) | 0.015 (≈ 0.0152 µM) | 0.03 (≈ 0.0304 µM) | 8 (≈ 8.11 µM) | 0.015 (≈ 0.0152 µM) | > 128 | 1 (≈ 1.01 µM) | 0.13 (≈ 0.132 µM) | > 128 | 0.015 (≈ 0.0152 µM) | > 128 | > 128 | CCOC(=O)[C@H]1[C@H](C)O[C@@H](O[C@H]2[C@H](N(C)C)[C@@H](O)[C@H](O[C@H]3[C@@H](CC=O)C[C@@H](C)[C@@H](O)CN(C)CC(/C=C/Cc4ccc5ncccc5c4)CCOC(=O)C[C@@H](OC(=O)CC)[C@@H]3OC)O[C@@H]2C)C[C@@]1(C)O (stereo not given in full) | MIC [7, 31]: 1 µg/mL (≈ 1.01 µM); MIC [21, 27]: 2 µg/mL (≈ 2.03 µM); MIC [13, 29]: 0.13 µg/mL (≈ 0.132 µM); MIC [14, 32]: 0.13 µg/mL (≈ 0.132 µM); MIC [15, 30]: 0.03 µg/mL (≈ 0.0304 µM)
4 | 0.03 | 32 | 1 | 0.5 | 0.5 | 8 | 1 | > 128 | 16 | 0.06 | 0.06 | 16 | 0.06 | > 128 | 2 | 0.5 | > 128 | 0.06 | > 128 | > 128 | CCOC(=O)[C@H]1[C@H](C)O[C@@H](O[C@H]2[C@H](N(C)C)[C@@H](O)[C@H](O[C@H]3[C@@H](CC=O)C[C@@H](C)[C@@H](O)CN(C)CCC(CCCc4cnc5ccccc5c4)NC(=O)C[C@@H](OC(=O)CC)[C@@H]3OC)O[C@@H]2C)C[C@@]1(C)O (mixture of isomers) | MIC [7]: 2 µg/mL; MIC [21]: 64 µg/mL; MIC [13, 29]: 0.25 µg/mL; MIC [14, 32]: 0.5 µg/mL; MIC [15, 30]: 0.13 µg/mL
